The values that follow come from ChEMBL document CHEMBL1128342, “Novel thiazole-based heterocycles as selective inhibitors of fibrinogen-mediated platelet aggregation” (J Med Chem, 1995).

A short description of assay [1]: In vitro inhibition of thrombin-induced platelet aggregation. It is filed as functional. The conditions noted are these: Homo sapiens.
In assay [2] the target is T1, Integrin alpha-IIb/beta-3 (Homo sapiens, UniProt P05106+P08514). Description: Inhibition of [125I]fibrinogen binding to human Fibrinogen Receptor. It is filed as protein-complex assay.
Target sequence in this assay (P05106 27-788 limits assumed): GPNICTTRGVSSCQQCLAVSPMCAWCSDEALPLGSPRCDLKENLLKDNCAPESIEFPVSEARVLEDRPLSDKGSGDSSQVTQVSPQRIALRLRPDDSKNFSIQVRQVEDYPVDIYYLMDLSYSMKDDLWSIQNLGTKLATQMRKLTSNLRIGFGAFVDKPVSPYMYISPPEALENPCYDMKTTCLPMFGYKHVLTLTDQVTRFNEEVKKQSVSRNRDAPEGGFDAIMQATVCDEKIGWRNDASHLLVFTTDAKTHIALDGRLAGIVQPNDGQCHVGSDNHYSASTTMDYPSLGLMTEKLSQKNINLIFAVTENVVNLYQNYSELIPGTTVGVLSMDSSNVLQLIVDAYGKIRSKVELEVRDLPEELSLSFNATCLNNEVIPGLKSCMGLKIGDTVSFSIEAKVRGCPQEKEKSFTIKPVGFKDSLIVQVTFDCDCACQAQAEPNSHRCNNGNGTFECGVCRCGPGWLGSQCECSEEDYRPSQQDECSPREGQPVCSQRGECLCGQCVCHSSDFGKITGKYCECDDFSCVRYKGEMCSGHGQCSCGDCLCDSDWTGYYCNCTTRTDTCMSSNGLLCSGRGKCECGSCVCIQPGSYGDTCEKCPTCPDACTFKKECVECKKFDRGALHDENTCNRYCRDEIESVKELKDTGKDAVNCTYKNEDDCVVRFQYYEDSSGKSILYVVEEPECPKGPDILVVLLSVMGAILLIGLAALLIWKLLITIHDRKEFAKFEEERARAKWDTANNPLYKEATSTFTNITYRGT
Target sequence in this assay (P08514 32-887 limits assumed): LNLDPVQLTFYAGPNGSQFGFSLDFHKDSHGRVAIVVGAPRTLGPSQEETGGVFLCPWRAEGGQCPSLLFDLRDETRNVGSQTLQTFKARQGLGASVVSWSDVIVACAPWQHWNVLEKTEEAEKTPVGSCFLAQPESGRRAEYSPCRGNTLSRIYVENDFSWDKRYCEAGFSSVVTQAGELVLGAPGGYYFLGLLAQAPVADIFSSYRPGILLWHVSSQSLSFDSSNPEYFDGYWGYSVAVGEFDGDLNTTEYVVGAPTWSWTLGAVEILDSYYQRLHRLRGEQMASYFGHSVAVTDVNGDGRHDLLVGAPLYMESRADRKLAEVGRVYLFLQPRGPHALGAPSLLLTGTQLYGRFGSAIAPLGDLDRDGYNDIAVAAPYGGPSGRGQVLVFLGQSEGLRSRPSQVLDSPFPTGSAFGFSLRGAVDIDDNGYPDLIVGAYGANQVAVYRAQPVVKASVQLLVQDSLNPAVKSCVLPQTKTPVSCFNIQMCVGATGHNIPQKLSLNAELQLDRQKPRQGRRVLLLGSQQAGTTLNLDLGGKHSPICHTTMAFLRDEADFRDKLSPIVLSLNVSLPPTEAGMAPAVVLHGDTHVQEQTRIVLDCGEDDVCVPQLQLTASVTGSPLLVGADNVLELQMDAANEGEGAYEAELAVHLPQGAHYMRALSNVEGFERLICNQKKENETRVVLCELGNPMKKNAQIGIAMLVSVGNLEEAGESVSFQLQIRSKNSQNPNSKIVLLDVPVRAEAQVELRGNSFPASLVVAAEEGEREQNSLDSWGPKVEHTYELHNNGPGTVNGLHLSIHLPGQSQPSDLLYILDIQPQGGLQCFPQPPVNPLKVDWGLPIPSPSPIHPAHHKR
Target sequence in this assay (P08514 891-1039 limits assumed): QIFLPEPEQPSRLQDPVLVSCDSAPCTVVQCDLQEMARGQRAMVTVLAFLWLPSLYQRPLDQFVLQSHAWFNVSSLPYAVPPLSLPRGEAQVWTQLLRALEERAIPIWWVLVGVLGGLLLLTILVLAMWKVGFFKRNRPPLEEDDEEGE
Assay [3] has as its target T1, Integrin alpha-IIb/beta-3. Description: Inhibition of thrombin-induced platelet aggregation at 50 uM. It is filed as functional.
Assay [4] has as its target T1, Integrin alpha-IIb/beta-3. Description: Inhibition of [125I]fibrinogen binding to human Fibrinogen Receptor at 50 uM. It is filed as protein-complex assay. The essentials:
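Human PRP with aspirin (50 μM, 37 °C, 20 min), pH 6.5, PGE1 0.9 μM; platelets gel-filtered, 1×10^8 per tube, thrombin-activated 2 min at room temperature, then hirudin. Compound plus [125I]fibrinogen (0.1 μM final) 10 min room temperature; platelets spun through silicone oil and pellet counted. Nonspecific binding with 4 mg/mL unlabeled fibrinogen; triplicates; % inhibition of specific binding vs fibrinogen alone.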

As to `CCN(CC)CCCNC(=O)c1cnn(-c2nc(-c3ccccc3)cs2)c1C(F)(F)F`, the figures for the IC50 in assay [1] and in assay [2] were 30 µM and 50 µM, respectively. `O=C(NCCCN1CCCC1=O)c1cnn(-c2nc(-c3cccc(C(F)(F)F)c3)cs2)c1C(F)(F)F`: the inhibition in assay [3] and in assay [4] was 0% in each case. Take `CN(C)/C=N/CCCNC(=O)c1cnn(-c2nc(-c3cccc(C(F)(F)F)c3)cs2)c1C(F)(F)F`: the figures for the IC50 in assay [1] and in assay [2] were 13.7 µM and 15.6 µM, respectively. For the molecule `N=C(N)CCCNC(=O)c1cnn(-c2nc(-c3cccc(C(F)(F)F)c3)cs2)c1C(F)(F)F`, the figures for the IC50 in assay [1] and in assay [2] were 13 µM and 23 µM, respectively.

On to `CCN(CC)CCCCCCCNC(=O)c1cnn(-c2nc(-c3cccc(C(F)(F)F)c3)cs2)c1C(F)(F)F`, for which the inhibition (as a rule, the relative decrease from the control value, in per cent) in assay [3] was determined as 35%; in assay [4], 0%. `NCCCNC(=O)c1cnn(-c2nc(-c3cccc(C(F)(F)F)c3)cs2)c1C(F)(F)F`: the IC50 – broadly, the concentration needed to halve the response being measured – in assay [1] was found to be 14 µM; in assay [2], 12.3 µM. The matching figures for `O=C(NCCCN1CCCCC1)c1cnn(-c2nc(-c3cccc(C(F)(F)F)c3)cs2)c1C(F)(F)F`: 10.9 µM and 30 µM. Consider `NCCCCCNC(=O)c1cnn(-c2nc(-c3cccc(C(F)(F)F)c3)cs2)c1C(F)(F)F`, for which the midpoint of inhibition in assay [1], the IC50, lay at 11.5 µM. Also, the inhibition in assay [4] is 61%. Take `COc1ccc(CCNC(=O)C(CC(=O)O)NC(=O)CCCCCCCN=C(N)N)cc1` (centres undefined): the IC50 in assay [1] amounted to 7.9 µM; in assay [2] it was 9 µM. Turning to `CC(=O)Oc1ccccc1C(=O)O` [ASPIRIN], the IC50 in assay [1] was > 100 µM.

Take `CCCNCCCNC(=O)c1cnn(-c2nc(-c3cccc(C(F)(F)F)c3)cs2)c1C(F)(F)F`: the values for the IC50 in assay [1] and in assay [2] were 14.3 µM and 10 µM, respectively. The molecule `CCN(CC)CCCNC(=O)c1cnn(-c2nc(-c3cccc(C(F)(F)F)c3)cs2)c1C(F)(F)F` registered an IC50 in assay [2] of 4.1 µM.

In the case of `CCN(CC)CCCNC(=O)c1cnn(-c2nc(-c3cccc(C(F)(F)F)c3)c(C(=O)O)s2)c1C(F)(F)F`, the inhibition in assay [3] stood at 30%.

With `CCN(CC)CCCNC(=O)c1cnn(-c2nc(-c3ccc(Cl)cc3)cs2)c1C(F)(F)F`, the IC50 was 6.8 µM in assay [1] and 45 µM in assay [2].

As to `NCCCCNC(=O)c1cnn(-c2nc(-c3cccc(C(F)(F)F)c3)cs2)c1C(F)(F)F`, the IC50 is 4.8 µM in assay [1] and 18.3 µM in assay [2]. With `CC(C)NCCCNC(=O)c1cnn(-c2nc(-c3cccc(C(F)(F)F)c3)cs2)c1C(F)(F)F`, the IC50 in assay [1] was found to be 6.7 µM; in assay [2], 11.2 µM.

`N=C(N)NCCCNC(=O)c1cnn(-c2nc(-c3cccc(C(F)(F)F)c3)cs2)c1C(F)(F)F`: the IC50 worked out at 11.8 µM in assay [1] and 17.5 µM in assay [2].

With `NCCNC(=O)c1cnn(-c2nc(-c3cccc(C(F)(F)F)c3)cs2)c1C(F)(F)F`, the inhibition in assay [4] stood at 44%. For the molecule `O=C(NCCCNc1ccccc1)c1cnn(-c2nc(-c3cccc(C(F)(F)F)c3)cs2)c1C(F)(F)F`, the results for the inhibition in assay [3] and in assay [4] were 18% and 0%, respectively.

In turn, `N=C(N)NCCC[C@H](N)C(=O)NCC(=O)N[C@@H](CC(=O)O)C(=O)N[C@@H](CO)C(=O)O` had an IC50 in assay [1] of 30 µM. For `O=C(NCCCn1ccnc1)c1cnn(-c2nc(-c3cccc(C(F)(F)F)c3)cs2)c1C(F)(F)F`, the results for the inhibition in assay [3] and in assay [4] were 33% and 0%, respectively. Regarding `CCN(CC)CCCNC(=O)c1cnn(-c2nc(-c3cccc(C(F)(F)F)c3)c(Br)s2)c1C(F)(F)F`, the IC50 in assay [1] is 2.7 µM; in assay [2] it was 1.3 µM.

For the molecule `CCN(CC)CCCNC(=O)c1cnn(-c2nc(-c3cccc(C)c3)cs2)c1C(F)(F)F`, the IC50 in assay [1] came to 25 µM; in assay [2] it was 50 µM. For the molecule `CCN(CC)CCCNC(=O)c1cnn(-c2nc(-c3ccc(C)cc3)cs2)c1C(F)(F)F`, the figures for the IC50 in assay [1] and in assay [2] were 8.2 µM and 70 µM, respectively. In assay [1], `CCN(CC)CCCNC(=O)c1cnn(-c2nc(-c3ccc(OC)cc3)cs2)c1C(F)(F)F` registered a half-inhibitory concentration (IC50) of 12.5 µM. This molecule had an inhibition in assay [4] of 57%. As for `O=C(NCCCNC1CCCCC1)c1cnn(-c2nc(-c3cccc(C(F)(F)F)c3)cs2)c1C(F)(F)F`, the results for the IC50 in assay [1] and in assay [2] were 6.1 µM and 25 µM, respectively.

Consider `CCN(CC)CCCNC(=O)c1cnn(-c2nc(-c3ccc(C(F)(F)F)cc3)cs2)c1C(F)(F)F`, for which the IC50 in assay [1] turned out to be 9.1 µM; in assay [2], 40 µM.
